Results taken from ChEMBL document CHEMBL3352538, “Vascular L-type Ca²⁺ channel blocking activity of sulfur-containing indole alkaloids from Glycosmis petelotii” (J Nat Prod, 2014).

Legend:
[1] = biological target: T1, Voltage-gated L-type calcium channel (Rattus norvegicus, UniProt P22002+Q02485+P27732); test: Inhibition of L-type calcium channel in Wistar rat aorta rings assessed as relaxation of phenylephrine-induced contraction in Ca2+ free medium
Method in brief: (§1)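 Rings in Ca2+-free PSS with 1 mM EGTA for 15 min, then 30 min incubation with vehicle or alkaloid. Contraction to 10 μM phenylephrine reflects sarcoplasmic reticulum Ca2+ release; 3.5 mM Ca2+ is then re-added with phenylephrine still present to index Ca2+ influx. Washed 45 min and repeated at a higher concentration. Expressed as % of 0.3 μM phenylephrine contraction in PSS.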

[2] = biological target: T1, Voltage-gated L-type calcium channel; test: Inhibition of L-type calcium channel in endothelium-denuded Wistar rat aorta rings assessed as relaxation of 60 mM K+-induced contraction; conditions: for inhibition (INH): rat
[3] = biological target: T1, Voltage-gated L-type calcium channel; test: Inhibition of L-type calcium channel in endothelium-denuded Wistar rat aorta rings assessed as relaxation of 30 mM K+-induced contraction
Method in brief: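 Endothelium-denuded rat aorta rings, isometric tension, equilibrated 60 min in PSS gassed with 95% O2/5% CO2 (pH 7.4). Contracted with 0.3 μM phenylephrine, or 30 or 60 mM K+ (KCl replacing NaCl).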

[4] = biological target: T1, Voltage-gated L-type calcium channel; test: Inhibition of L-type calcium channel in endothelium-denuded Wistar rat aorta rings depolarized with 60 mM K+ solution assessed as relaxation of Ca2+-induced contraction
Method in brief: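 Endothelium-denuded rings stimulated with 60 mM K+ for 15 min, then washed 90 min in Ca2+-free PSS with 1 mM EGTA, and stores emptied with 0.3 μM phenylephrine. Depolarized in Ca2+-free 60 mM K+ PSS, then cumulative Ca2+ (0.03−3 mM). Test substance or vehicle present 30 min before and throughout.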

[5] = biological target: T1, Voltage-gated L-type calcium channel; test: Inhibition of L-type calcium channel in endothelium-denuded Wistar rat aorta rings assessed as relaxation of phenylephrine-induced contraction; conditions: for inhibition (INH): rat
[6] = biological target: T1, Voltage-gated L-type calcium channel; test: Inhibition of L-type calcium channel in endothelium-denuded Wistar rat aorta rings depolarized with 60 mM K+ solution assessed as relaxation of Ca2+-induced contraction at 12 and 40 uM in presence of 10 nM calcium channel agonist (S)-(-)Bay K 8644
Method in brief: (§2)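 Following the cumulative Ca2+ (0.03−3 mM) curve in endothelium-denuded rings depolarized with Ca2+-free 60 mM K+ PSS, with compound or vehicle present from 30 min beforehand, 10 nM (S)-(−)-Bay K 8644 was added after the last Ca2+ addition. Tone expressed as % of the response to 60 mM K+; mean ± SE, n = 4−17.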

[7] = biological target: T1, Voltage-gated L-type calcium channel; test: Inhibition of L-type calcium channel in endothelium-intact Wistar rat aorta rings assessed as relaxation of 0.3 uM phenylephrine-induced contraction
[8] = biological target: T1, Voltage-gated L-type calcium channel; test: Inhibition of L-type calcium channel in Wistar rat tail artery myocytes assessed as reduction in L-type Ba(2+) current at Vh of -50 mV; conditions: for inhibition (INH): rat
[9] = biological target: T1, Voltage-gated L-type calcium channel; test: Inhibition of L-type calcium channel in Wistar rat aorta rings assessed as relaxation of phenylephrine-induced contraction in Ca2+ restored medium; method in brief: as §1
[10] = biological target: T1, Voltage-gated L-type calcium channel; test: Inhibition of L-type calcium channel in endothelium-denuded Wistar rat aorta rings depolarized with 60 mM K+ solution assessed as relaxation of Ca2+-induced contraction at 43 and 128 uM in presence of 10 nM calcium channel agonist (S)-(-)Bay K 8644; method in brief: as §2

inhibition (INH) [1]	pIC50 [2]	inhibition (INH) [2]	pIC50 [3]	inhibition (INH) [4]	pIC50 [5]	inhibition (INH) [5]	inhibition (INH) [6]	pIC50 [7]	IC50 [8] [µM]	inhibition (INH) [9]	inhibition (INH) [10]	Structure (SMILES)	inhibition (INH) [8]	inhibition (INH) ([7]; rat)
Not Active	4.8	Dose-dependent effect	4.5	Dose-dependent effect	4.7	Dose-dependent effect	Not Active	4.4	251	–	–	CSC(=O)N(C)CCc1c[nH]c2ccccc12	Dose-dependent effect	–
Not Active	4.1	Dose-dependent effect	3.9	Dose-dependent effect	4.3	Dose-dependent effect	–	4.2	–	Active	Not Active	CSC(=O)NCCc1c[nH]c2ccccc12	–	–

Structure (SMILES)	inhibition (INH) [1]	pIC50 [2]	inhibition (INH) [2]	pIC50 [3]	inhibition (INH) [4]	pIC50 [5]	inhibition (INH) [5]	inhibition (INH) [6]	pIC50 [7]	IC50 [8] [µM]	inhibition (INH) [9]	inhibition (INH) [10]	inhibition (INH) [8]	inhibition (INH) ([7]; rat)
COc1ccc(CCN(C)CCCC(C#N)(c2ccc(OC)c(OC)c2)C(C)C)cc1OC (stereo not given)	–	–	Dose-dependent effect	–	–	–	Dose-dependent effect	–	–	–	–	–	Dose-dependent effect	Dose-dependent effect
